# Active and inactive are the calls of the source. The calls are words filed in the database; no cut-off is given here.
# Tests used:
# Micrococcus luteus = test: Antibacterial activity against Micrococcus luteus NCTC 8340; assay type: functional
# Outline: (§1)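 Strains grown in modified Gause's nutrient medium N 2, inoculum 10⁶ cells/ml. Test compound dissolved in 50% aqueous methanol, added at ten volume percent of the medium. Growth controls: medium without additions, medium with solvent mixture, and clinical antibiotics (amikacin, ciprofloxacin, isoniazid, rifampicin, oxacillin, vancomycin).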
# [1] = tested on: Leuconostoc mesenteroides; test: Antibacterial activity against Leuconostoc mesenteroides VKPM B-4177; assay type: functional; outline: as §1
# Staphylococcus aureus [2] = test: Antibacterial activity against Staphylococcus aureus INA 00761; assay type: functional; outline: as §1
# Bacillus subtilis = test: Antibacterial activity against Bacillus subtilis ATCC 6633; assay type: functional; outline: as §1
# [3] = tested on: Mycolicibacterium smegmatis; test: Antibacterial activity against Mycobacterium smegmatis VKPM Ac-1339; assay type: functional; outline: as §1
# [4] = tested on: Mycolicibacterium smegmatis; test: Antibacterial activity against Mycobacterium smegmatis mc2155; assay type: functional
# Outline: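 Strains were grown in modified Gause's nutrient medium N 2 at 10⁶ cells/ml. The compound was dissolved in 50% aqueous methanol and added at 10 volume percent of the medium. Controls were untreated cultures, medium with the solvent mixture, and clinical antibiotics.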
# [5] = Cytotoxicity against human A549 cells by MTT assay; assay type: cell-based
# Outline: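 Adherent A549 cells passaged in DMEM with 10% fetal calf serum and 2 mM glutamine, at 37 °C, 5% CO2, 90% humidity. MTT test. CC50 is the concentration that inhibits culture growth by 50%.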
# Staphylococcus aureus [6] = test: Antibacterial activity against Staphylococcus aureus FDA 209 P; assay type: functional; outline: as §1
# [7] = Chemical stability of compound in pH 9 at 5 mg measured after 24 hrs by TLC analysis; assay type: physicochemical; conditions: pH 9, 24 h
# Outline: (§2)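 Compound incubated at 37 °C in 0.2 M glycine/HCl (pH 2.2), 0.1 M potassium phosphate (pH 7.5) or 0.2 M glycine/NaOH (pH 9.0). Followed for 24 h and up to over a week.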
# [8] = Chemical stability of compound in pH 2.2 at 5 mg measured after 7 days by TLC analysis; assay type: physicochemical; conditions: pH 2.2, 168 h, time 7 day; outline: as §2
# [9] = Chemical stability of compound in pH 7.5 at 5 mg measured after 7 days by TLC analysis; assay type: physicochemical; conditions: pH 7.5, 168 h, time 7 day; outline: as §2
# [10] = Aqueous solubility of compound; assay type: physicochemical; conditions: buffer
# [11] = Metabolic stability in human serum assessed as half life at 100 mM measured for 24 hrs by HPLC/TLC analysis; assay type: ADME, cell-free
# [12] = tested on: Simplicillium lamellicola; test: Antifungal activity against Simplicilium-lamellicola SRX772919 STG-96 assessed as reduction in fungal growth at 0.1 to 3.5 mM measured for 24 days by drop dilution assay relative to control; assay type: functional; conditions: dose 0.1-3.5 mM, time 24.0 day
# Outline: (§3)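 Drop-dilution method. Suspension plated on CDA with or without compound (screening range 0.1–3.5 mM); 5-fluorocytosine positive control. Incubated at 26 °C. Inhibition % = (Dc−Dt)/Dc × 100 from colony diameters; triplicate, repeated at least twice.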
# Microascus paisii = test: Antifungal activity against Microascus-paisii SRX7729192 STG-103 assessed as reduction in fungal growth at 0.1 to 3.5 mM measured for 24 days by drop dilution assay relative to control; assay type: functional; conditions: dose 0.1-3.5 mM, time 24.0 day; outline: as §3
# Aspergillus amoenus = test: Antifungal activity against Aspergillus-amoenus SRX7729194 STG-106 assessed as reduction in fungal growth at 0.1 to 3.5 mM measured for 24 days by drop dilution assay relative to control; assay type: functional; conditions: dose 0.1-3.5 mM, time 24.0 day; outline: as §3
# [13] = tested on: Cladosporium halotolerans; test: Antifungal activity against Cladosporium-halotolerans SRX7729178 STG-52B assessed as reduction in fungal growth at 0.1 to 3.5 mM measured for 24 days by drop dilution assay relative to control; assay type: functional; conditions: dose 0.1-3.5 mM, time 24.0 day; outline: as §3
# Aspergillus versicolor [14] = test: Antifungal activity against Aspergillus versicolor SRX7729182 STG-25G assessed as reduction in fungal growth at 0.1 to 3.5 mM measured for 24 days by drop dilution assay relative to control; assay type: functional; conditions: dose 0.1-3.5 mM, time 24.0 day; outline: as §3
# [15] = tested on: Cladosporium parahalotolerans; test: Antifungal activity against Cladosporium-parahalotolerans SRX7729188 STG-93B assessed as reduction in fungal growth at 0.1 to 3.5 mM measured for 24 days by drop dilution assay relative to control; assay type: functional; conditions: dose 0.1-3.5 mM, time 24.0 day; outline: as §3
# Alternaria chartarum = test: Antifungal activity against Ulocladium chartarum SRX7729176 STG-36 assessed as reduction in fungal growth at 0.1 to 3.5 mM measured for 24 days by drop dilution assay relative to control; assay type: functional; conditions: dose 0.1-3.5 mM, time 24.0 day; outline: as §3
# Aspergillus = test: Antifungal activity against Aspergillus SRX7729186 STG-93W assessed as reduction in fungal growth at 0.1 to 3.5 mM measured for 24 days by drop dilution assay relative to control; assay type: functional; conditions: dose 0.1-3.5 mM, time 24.0 day; outline: as §3
# Aspergillus versicolor [16] = test: Antifungal activity against Aspergillus versicolor SRX7729174 STG-25G assessed as reduction in fungal growth at 0.1 to 3.5 mM measured for 24 days by drop dilution assay relative to control; assay type: functional; conditions: dose 0.1-3.5 mM, time 24.0 day; outline: as §3
# Aspergillus creber = test: Antifungal activity against Aspergillus-creber SRX7729180 STG-57 assessed as reduction in fungal growth at 0.1 to 3.5 mM measured for 24 days by drop dilution assay relative to control; assay type: functional; conditions: dose 0.1-3.5 mM, time 24.0 day; outline: as §3
smiles,measurement,setting,value
CCCCCCCCNc1ccn([C@H]2C[C@H](O)[C@@H](CO)O2)c(=O)n1,MIC,Micrococcus luteus,> 200 µM
same,MIC,[1],> 200 µM
same,MIC,Staphylococcus aureus [2],> 200 µM
same,MIC,Bacillus subtilis,> 200 µM
same,MIC,[3],> 200 µM
same,MIC,[4],> 200 µM
same,CC50,[5],90 µM
same,MIC,Staphylococcus aureus [6],> 200 µM
Cc1cn([C@H]2C[C@H](O)[C@@H](CO)O2)c(=O)nc1NCCc1ccccc1,MIC,Micrococcus luteus,> 200 µM
same,MIC,[1],> 200 µM
same,MIC,Staphylococcus aureus [2],> 200 µM
same,MIC,Bacillus subtilis,> 200 µM
same,MIC,[3],> 200 µM
same,MIC,[4],> 200 µM
same,CC50,[5],90 µM
same,MIC,Staphylococcus aureus [6],> 200 µM
NNC(=O)c1ccncc1 [ISONIAZID],MIC,[3],2 µM
same,MIC,[4],29 µM
CCCCCCCCCCCCNc1nc(=O)n([C@H]2C[C@H](OC(=O)OCCOCCOCCO)[C@@H](CO)O2)cc1C,MIC,Micrococcus luteus,50 µM
same,MIC,[1],68 µM
same,MIC,Staphylococcus aureus [2],50 µM
same,Stabilty,[7],Stable
same,MIC,Bacillus subtilis,68 µM
same,MIC,[3],68 µM
same,Stabilty,[8],Stable
same,MIC,[4],68 µM
same,CC50,[5],90 µM
same,Stabilty,[9],Stable
same,MIC,Staphylococcus aureus [6],50 µM
same,solubility,[10],Soluble
same,half-life,[11],≥ 24 h
CCCCCCNc1nc(=O)n([C@H]2C[C@H](O)[C@@H](CO)O2)cc1C,MIC,Micrococcus luteus,> 200 µM
same,MIC,[1],> 200 µM
same,MIC,Staphylococcus aureus [2],> 200 µM
same,MIC,Bacillus subtilis,> 200 µM
same,MIC,[3],> 200 µM
same,MIC,[4],> 200 µM
same,CC50,[5],90 µM
same,MIC,Staphylococcus aureus [6],> 200 µM
CCCCCCCCNc1nc(=O)n([C@H]2C[C@H](O)[C@@H](CO)O2)cc1C,MIC,Micrococcus luteus,> 200 µM
same,inhibition,[12],Active
same,inhibition,Microascus paisii,Active
same,MIC,[1],> 200 µM
same,inhibition,Aspergillus amoenus,Active
same,MIC,Staphylococcus aureus [2],> 200 µM
same,MIC,Bacillus subtilis,> 200 µM
same,inhibition,[13],Active
same,inhibition,Aspergillus versicolor [14],Active
same,inhibition,[15],Active
same,inhibition,Alternaria chartarum,Active
same,MIC,[3],> 200 µM
same,inhibition,Aspergillus,Active
same,MIC,[4],> 200 µM
same,CC50,[5],90 µM
same,MIC,Staphylococcus aureus [6],> 200 µM
same,inhibition,Aspergillus versicolor [16],Active
same,inhibition,Aspergillus creber,Active
CN[C@H](CC(C)C)C(=O)N[C@H]1C(=O)N[C@@H](CC(N)=O)C(=O)N[C@H]2C(=O)N[C@H]3C(=O)N[C@H](C(=O)N[C@H](C(=O)O)c4cc(O)cc(O)c4-c4cc3ccc4O)[C@H](O)c3ccc(c(Cl)c3)Oc3cc2cc(c3O[C@@H]2O[C@H](CO)[C@@H](O)[C@H](O)[C@H]2O[C@H]2C[C@](C)(N)[C@H](O)[C@H](C)O2)Oc2ccc(cc2Cl)[C@H]1O [VANCOMYCIN],MIC,[1],> 275 µM
CO[C@H]1/C=C/O[C@@]2(C)Oc3c(C)c(O)c4c(O)c(c(/C=N/N5CCN(C)CC5)c(O)c4c3C2=O)NC(=O)/C(C)=C\C=C\[C@H](C)[C@H](O)[C@@H](C)[C@@H](O)[C@@H](C)[C@H](OC(C)=O)[C@@H]1C [RIFAMPIN],MIC,[3],10 µM
same,MIC,[4],5 µM
CCCCCCCCCCNc1nc(=O)n([C@H]2C[C@H](O)[C@@H](CO)O2)cc1C,MIC,Micrococcus luteus,50 µM
same,inhibition,[12],inactive
same,inhibition,Microascus paisii,inactive
same,MIC,[1],50 µM
same,inhibition,Aspergillus amoenus,inactive
same,MIC,Staphylococcus aureus [2],50 µM
same,MIC,Bacillus subtilis,50 µM
same,inhibition,[13],inactive
same,inhibition,Aspergillus versicolor [14],inactive
same,inhibition,[15],inactive
same,inhibition,Alternaria chartarum,inactive
same,MIC,[3],50 µM
same,inhibition,Aspergillus,inactive
same,MIC,[4],50 µM
same,CC50,[5],156 µM
same,MIC,Staphylococcus aureus [6],50 µM
same,inhibition,Aspergillus versicolor [16],inactive
same,inhibition,Aspergillus creber,inactive
O=C(O)c1cn(C2CC2)c2cc(N3CCNCC3)c(F)cc2c1=O [CIPROFLOXACIN],MIC,Staphylococcus aureus [2],12 µM
same,MIC,[3],12 µM
same,MIC,[4],15 µM
same,MIC,Staphylococcus aureus [6],3 µM
